Assay outcomes from PubChem.
proCasp7 act = procaspase-7 activators, primary screen, counter-screen for procaspase-3 activator project, biochemical, absorbance, HTS, human | recombinant procaspase-7, Ac-DEVD-pNA absorbance 405 nm; D23A/D198A/D206A triple mutant, cannot self-cleave; scale: DMSO 0, 5 µM enzyme 100 | activation, % at 8.5 µM | actives 0.093% (n = 330,000);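 active = percent activation above the screen-wide mean plus 3 SD, cut at about 25% in these data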
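Detection: p-Nitroaniline absorbance at 405 nm, read at 0 and 120 min; system: Uncleavable procaspase-7 mutant enzyme; evaluation: % activation from two-timepoint absorbance difference, scaled to controls; times: 1 h enzyme–compound preincubation and 2 h substrate reaction, both 25 °C; buffer or medium: Zinc-free HEPES pH 7.4 with 300 mM NaCl, 0.01% Triton X-100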
HGIII-sPLA2 inh = human group III sPLA2 inhibitors, primary screen, biochemical, QFRET, BODIPY PC-A2 liposome substrate; AID 743126, 2013; inhibition, % at 12.2 µM; Group 3 secretory phospholipase A2 (Homo sapiens), Q9NZ20; QFRET BODIPY PC-A2 liposome hydrolysis, fluorescence; actives 0.56% (n = 370,000);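 active = inhibition above mean plus 3 SD of compounds lying within the high and low control bounds, cut at about 19% in these data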;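 also: 0% = median of test compound wells and 100% = no enzyme DMSO wells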
Arr AP2 block = inhibitors of beta-arrestin/AP2 binding, primary screen, biochemical, GPCR trafficking, flow cytometry | beta-arrestin 1 C-terminal peptide binding to AP2 beta2-adaptin appendage (human) | actives 0.31% (n = 340,000) | FITC-arrestin peptide / GST-AP2 beads; AP2 beta2 appendage carries R879A mutation | inhibition, % at 10 µM | AID 504490, 2011;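 active = inhibition above a set limit, near 3 SD of compounds lacking own fluorescence, cut at about 54% in these data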;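 also: plate controls were DMSO wells for no effect and 5 µM unlabelled arrestin peptide for full effect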
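Measured by: flow cytometry, FL1 (488/535 nm); Material: AP2 appendage R879A on GSH beads; Evaluation: percent response; Timing: pre-incubation 12 min, peptide binding 1 h, room temperature; Also added: 50 nM FITC-arrestin peptide; Medium: PBS with 0.05% Tween 20 and 0.1% BSA.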
PLC-gamma1 inh = PLC-gamma1 enzyme inhibitors, primary screen, biochemical, fluorescence, purified enzyme. fluorogenic substrate. inhibition, % at 12.2 µM. actives 0.84% (n = 370,000)
PLCb3 inh = human PLC-beta3 inhibitors, primary screen, biochemical, fluorescence. 1-phosphatidylinositol 4,5-bisphosphate phosphodiesterase beta-3 (Homo sapiens), Q01970. Purified PLC-beta3, fluorogenic substrate. inhibition, % at 12.2 µM. actives 0.18% (n = 370,000); in the data active = inhibition above about 11%;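 also: 0% = median of compound wells on plate and 100% = full blocker control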
proCasp3 act = activators of human procaspase-3 D3A mutant, primary screen, biochemical, absorbance, PC-3 D3A mutant, single concentration | recombinant procaspase-3 D3A, Ac-DEVD-pNA absorbance 405 nm | Caspase-3 (Homo sapiens), P42574 | actives 0.11% (n = 330,000) | activation, % at 8.5 µM;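 active = activation above the mean of all tested compounds plus 3 SD, cut at about 21% in these data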;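 also: 0% = DMSO alone and 100% = DMSO wells spiked with extra 5 µM PC-3 D3A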
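assay system = Procaspase-3 D3A mutant | signal = absorbance at 405 nm, 0 and 120 min | times = 1 h preincubation plus 2 h reaction at 25 °C | repeats = single replicate | read-out = % activation between DMSO and enzyme-spiked controls | medium = Zinc-free HEPES saline buffer with Triton X-100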
PLCg1 ctr = PLC-gamma1 enzyme inhibitors, counter-screen for PLC-beta3 inhibitor project, biochemical, fluorescence; shares compounds with PLC-gamma1 inh; inhibition, % at 12.3 µM; actives 3.1% (n = 3,300); purified PLC-gamma1, fluorogenic substrate
PLCbeta3 conf = PLC-beta3 inhibitor confirmation, biochemical, fluorescence, purified enzyme; shares compounds with PLC-gamma1 inh; fluorogenic substrate fluorescence; inhibition, % at 12.3 µM; actives 1% (n = 3,300); AID 743261, 2014; in the data active = inhibition above about 11%
Active calls of the source: *; nt = no result shown. Rows were chosen to be rich in hits. Some 1.9% of all compounds tested hit in one or more screens of this group. Rule as the data show it, unless noted: active = inhibition above about 9.5%; inactive = the rest.

SMILES	proCasp7 act	HGIII-sPLA2 inh	Arr AP2 block	PLC-gamma1 inh	PLCb3 inh	proCasp3 act	PLCg1 ctr	PLCbeta3 conf
Cc1ccc(-c2nc3ccc(C)cn3c2CC2CCCCC2)cc1	nt	7.2	nt	-35.7	-49.7	nt	nt	nt
O=C(OCCCN1CCC2(CCC(c3ccccc3)CC2)C1=O)c1ccccc1 (stereo not given)	nt	-4.2	nt	-1.3	2.1	nt	nt	nt
CCOc1ccc(CCNC(=O)COC(=O)c2oc3ccccc3c2COC)cc1OCC	7.0	2.1	-0.8	14.0*	-4.5	4.8	4.7	2.3
NC(=O)CSc1nc2c(sc(=S)n2-c2ccccc2)c(=O)[nH]1	nt	7.6	1.4	10.1*	-0.8	nt	-3.0	0.5
O=[N+]([O-])c1cc(C(F)(F)F)ccc1NCCCCNS(=O)(=O)c1ccc(Cl)cc1	-15.9	2.2	2.8	4.9	11.1*	-5.8	9.3	4.8
N#Cc1ccccc1OCC(=O)OCC(=O)Nc1ccc2c(c1)OCO2	2.6	4.6	19.7	-1.7	-8.2	1.1	nt	nt
COc1ccc(CNCCC(c2ccc(F)cc2)c2ccc(OC(C)C)cc2)cc1OC (stereo not given)	2.1	-9.8	1.3	10.6*	-2.1	4.9	-4.2	2.0
O=C(CSc1nc2ccccc2nc1N1CCCC1)N1CCN(c2cccc(C(F)(F)F)c2)CC1	nt	6.2	nt	-8.7	-16.6	nt	nt	nt
Cn1nnc(NC(=S)NC(=O)c2cccs2)n1	-23.7	3.0	15.2	3.0	3.0	-28.4	nt	nt
COc1ccc(-c2nc(N)nc(C(F)(F)F)c2-c2csc(C)n2)c(O)c1	-1.5	10.9	37.8	11.1*	-5.9	5.1	-4.5	-6.0
Cc1cc(C)nc(N(C#N)CCOc2ccc(Cl)cc2)n1	-1.9	-8.3	6.4	9.8*	-0.8	-0.2	-6.0	-2.8
CCOc1ccc(NC(=O)NCc2ccc3c(c2)OCO3)cc1	3.4	-1.1	1.0	9.5*	-7.4	1.1	-7.5	-4.4
COc1ccc(N2CCN(Cc3nc4c(c(=O)n(C)c(=O)n4C)n3CCc3ccccc3)CC2)cc1	5.8	9.6	3.9	12.7*	6.2	-3.7	7.7	0.3
O=C(O)c1ccccc1SCc1nc2ccccn2c1Br	0.2	2.6	-6.0	-4.6	-12.9	-0.6	nt	nt
COC(=O)C(C)NC(=S)N1CCN(c2c(F)cc3c(=O)c(C(=O)O)cn(C4CC4)c3c2OC)CC1C (stereo not given)	1.7	0.9	5.8	-107.0	-152.6	0.1	nt	nt
Cc1ccccc1CN1CCN(CC(=O)NCCCN2CCN(c3ccc(F)cc3)CC2)C1=O	5.9	-3.4	10.7	9.6*	13.3*	8.5	-2.0	-3.3
c1ccc(C(c2nnnn2C2CCCC2)N2CCN(c3nc4ccccc4s3)CC2)cc1 (stereo not given)	-3.8	10.6	6.3	-0.3	8.6	-5.8	nt	nt
Nc1ccc([N+](=O)[O-])cc1C(=O)NNC(=O)c1ccco1	2.9	6.8	30.9	9.7*	3.0	-13.5	6.6	7.4
COc1ccc(-n2cc3ccc([N+](=O)[O-])cc3n2)cc1	3.7	-10.8	9.3	-1.3	-6.6	3.4	nt	nt
O=C(CNC(=O)c1cccc(F)c1)OCC(=O)N1CCCc2ccccc21	-0.3	4.9	-4.1	12.1*	4.9	-8.5	-1.8	-0.5
Cc1onc(-c2ccc(Cl)cc2)c1-c1ccn(S(=O)(=O)c2ccccc2)n1	nt	8.0	nt	10.2*	0.5	nt	-3.1	-1.4
COc1cc(NC(=O)c2ccccc2)c(C)cc1NC(=O)CSc1nnc(-c2ccco2)n1Cc1ccco1	nt	-14.1	nt	1.2	5.2	nt	nt	nt
COc1ccccc1C(=O)OCn1nnc2ccccc2c1=O	-4.5	4.8	-4.0	-1.5	-0.3	8.0	nt	nt
Cc1ccc(NC(=O)CSc2nc(C)cc(=O)[nH]2)c(C)c1	nt	-1.6	nt	2.6	0.9	nt	nt	nt
O=C(NC(=S)N1CCc2ccccc21)c1ccccc1Br	-6.1	13.3	-2.5	11.1*	4.8	-2.9	-2.9	4.3
SMILES	proCasp7 act	HGIII-sPLA2 inh	Arr AP2 block	PLC-gamma1 inh	PLCb3 inh	proCasp3 act	PLCg1 ctr	PLCbeta3 conf
COc1ccc(OCCC(=O)NCCN2CCOCC2)cc1	-0.4	3.1	35.2	0.0	3.5	-2.2	nt	nt
COc1ccccc1NC(=O)Cn1c(=O)n(C)c(=O)c2sc3c(c21)COC(C)(C)C3	-7.1	8.5	-13.8	12.5*	2.4	-4.6	-4.6	1.2
Nc1[nH]c(C(=O)c2ccccc2)c(-c2cccc3ccccc23)c1C(=O)NC1CCCCC1	nt	4.8	nt	0.1	0.6	nt	nt	nt
Cn1cccc1C(=O)OCC(=O)NC(=O)c1ccc(Cl)cc1	7.1	4.2	1.5	0.0	-0.2	0.6	nt	nt
COCCNc1nc(NCc2ccccc2OC)c2sccc2n1	nt	-6.9	nt	-0.8	0.9	nt	nt	nt
CCOC(=O)C(Sc1nn(C)c(=S)s1)C(C)=O (stereo not given)	6.5	0.4	-1.1	3.0	10.9*	4.2	5.9	2.3
Cc1cc(Cl)ccc1OCC(=O)N1CCCN(C(=O)COc2ccc(Cl)cc2C)CC1	-3.6	-13.4	8.2	10.1*	3.6	-2.4	-9.4	-3.7
Cc1[nH]c(=O)[nH]c(=O)c1Sc1ccccc1[N+](=O)[O-]	-3.0	-1.9	-5.2	12.4*	2.2	-18.5	-3.3	-0.8
Cn1nc(SCC(=O)O)sc1=S	-5.0	1.2	3.8	-0.1	-1.0	9.2	nt	nt
COc1ccc(-c2c(Cc3ccccc3)nc(NC(=O)c3ccccc3)n2Cc2ccccc2)cc1	nt	11.6	nt	-16.6	-24.3	nt	nt	nt
CCOC(=O)c1ccc(N/C(=N\S(=O)(=O)c2ccccc2C)c2ccccc2)cc1	-4.0	-34.4	14.3	10.3*	2.1	4.2	-1.7	-3.6
Clc1nc(N2CCOCC2)ncc1Br	10.6	1.6	9.4	11.9*	-4.5	0.8	-7.5	1.2
